These results are taken from ChEMBL document CHEMBL4513216, “Probing the Open Global Health Chemical Diversity Library for Multistage-Active Starting Points for Next-Generation Antimalarials” (ACS Infect Dis, 2020).

The structures appear in SMILES notation.

The series in a line: Toxicity liver stage against HepG2, at 10uM. Set-up: test concentration 10 uM, cell line HepG2-A16-CD81EGFP. The format is cell-based. Conditions: human, HepG2-A16-CD81EGFP cells; read-out: INHIBITION
An outline of the steps:
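Uninfected HepG2-A16-CD81EGFP cells, 3 × 10^3 per well, 1536-well, plated on prespotted compound at 10 μM final, parasite-free screening media added to match infected plates; puromycin 10 μM positive, DMSO 0.5% negative; run in parallel with 48 h PbLuc assay at 37 °C, 5% CO2; viability by CellTiter-Glo luminescence, normalized to controls.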
Regarding `COC(=O)C1CCN(C(=O)CN2CCN(c3cccc(C)c3)CC2)CC1`, the cytotoxicity at 10 µM was -17.5%.
Regarding `COc1ccc(NC(=O)Nc2c(O)c3ccccc3oc2=O)cc1`, the cytotoxicity at 10 µM is -9.87%.
Turning to `Cc1nn(C)cc1CN1CCCCCC1c1ccccc1Cl` (stereo not drawn), the cytotoxicity at 10 µM was 7.49%.
Take `Cc1cnc2n(c1=O)C(CC(=O)NCc1ccco1)CS2` (stereo not drawn): the cytotoxicity at 10 µM was -5.52%.
Turning to `O=S(=O)(c1cccnc1)N1CCN(Cc2nc(-c3ccco3)cs2)CC1`, the cytotoxicity at 10 µM stood at 5.94%.
On to `COc1ncccc1C(=O)N1CC(c2nc(-c3ccccn3)no2)C1`, for which the cytotoxicity at 10 µM is 3.19%.
In the case of `CSCC(C)(O)CNS(=O)(=O)Cc1ccc(F)cc1` (stereo not drawn), the cytotoxicity at 10 µM was -1.12%.
As to `CN(C)CC(=O)N1CCC2(CC1)CN(Cc1ccccc1)C2`, the cytotoxicity at 10 µM was 5.03%.
In the case of `O=C(c1ccco1)N1CCC2(CCC(=O)N2Cc2ccccc2)CC1` it was 7.59%; in that of `CCCNC(=O)CSc1nnc2[nH]c(=O)cc(CC)n12`, -17.3%.
In the case of `Cn1c(C(F)(F)F)nn(CCNC(=O)NCc2ccccc2)c1=O` it was -27.3%; in that of `Cc1cc(=O)n(CC(=O)NCC2CCCO2)c(-c2cccc(Cl)c2)n1` (stereo not drawn), -11%.
For the compound `NC(=O)CN1CCC(c2csc(Nc3cnccn3)n2)CC1`, the cytotoxicity at 10 µM was -2.19%.
As for `Cc1cc(C)nc(Nc2nccnc2C2CCCN(CCO)C2)n1` (stereo not drawn), the cytotoxicity at 10 µM is -0.0399%.
In the case of `COc1ncc(CN2C[C@@H]3C[C@@H](O)CN3C[C@@H]2Cc2ccccc2)cn1`, the cytotoxicity at 10 µM is -6.86%.
On to `CCC(=O)NC(Cc1cc(N(C)C)nc(C2CC2)n1)c1ccccc1` (stereo not drawn), for which the cytotoxicity at 10 µM is 0.301%.
Consider `O[C@H]1CCN(CCCOc2ccccc2F)C[C@@]12CCCO2`, for which the cytotoxicity at 10 µM was 1.14%.
In the case of `Cc1nc(C2CCN(C(=O)c3ccn(C)n3)CC2)c2sccn12` it was -4.66%; in that of `CN(C)S(=O)(=O)N1CCCC1c1cccc(-n2ccnc2)n1` (stereo not drawn), -3.75%.
Under `Cc1ncsc1CN1CC[C@](C)(O)[C@@H](Oc2cccc(F)c2)C1` stands -14.8%; under `CC(=O)N1CCCC(c2ccc(Nc3nc(C)cc(C)n3)cn2)C1` (stereo not drawn), -4.09%; under `Cc1ccc(O)c(CNc2cccc(CN3CCSCC3)c2)n1`, -7.94%.
Turning to `COc1ccc(-c2nc(CSC3CCCCNC3=O)co2)cc1` (stereo not drawn), the cytotoxicity at 10 µM came out at 20.9%.
Consider `CCc1ccsc1C(=O)N(C)CCc1ccncc1`, for which the cytotoxicity at 10 µM is -0.386%.
Under `CCn1cc(C(=O)NCC2(C(N)=O)CCOCC2)c2ccccc21` stands 0.969%; under `N#CCCn1cnc2c(Br)cccc2c1=O`, 4.65%.
In the case of `CCC(C)C(=O)N(C)Cc1cc(F)ccc1N1CCC(OC)CC1` (stereo not drawn) it was -5.41%; in that of `O=C1CCN(C(=O)C2(c3ccc(Br)cc3)CC2)CCN1`, 1.56%; in that of `Cc1nn(C)c(Cl)c1C1CCCN1CC(=O)N1CCOCC1` (stereo not drawn), 3.41%.
On to `COc1ccccc1C(CNC(=O)NCc1cc[nH]n1)N1CCCC1` (stereo not drawn), for which the cytotoxicity at 10 µM is -0.634%.
As to `CSC(C)(C)CNC(=O)NC1CCN(CC(F)F)CC1`, the cytotoxicity at 10 µM is -5.12%.
`CCNC(=O)CCC(=O)NC1(c2cccc(Br)c2)CC1`: the cytotoxicity at 10 µM was found to be 8.64%.
As to `CCc1nnc(CN2CCC(c3nc4cc(Cl)ccc4o3)CC2)o1`, the cytotoxicity at 10 µM was -0.956%.
On to `CC(CNC(=O)c1cc(Cl)ccc1F)N1CCCC1` (stereo not drawn), for which the cytotoxicity at 10 µM is -4.43%.
In the case of `COc1cccnc1NC(=O)COc1ccc(F)cc1F` it was 8.68%; in that of `O=C(NC1CCC(C(=O)N2CCSCC2)CC1)N1CCC1` (stereo not drawn), 12.7%; in that of `O=C(NCCc1nnc2n1CCC2)NCC1(c2ccccc2F)CC1`, 0.833%.
As for `COc1ccc(CNC(=O)NC2CCN(C)CC2)c(C(F)(F)F)c1`, the cytotoxicity at 10 µM is -12.2%.
In the case of `CC(C)N(C)C(=O)C1CCN(Cc2cc3c(cc2O)CCC3)CC1`, the cytotoxicity at 10 µM is 6.15%.
As to `CCc1nn(C)c2[nH]nc(NC(=O)c3ccccc3COC)c12`, the cytotoxicity at 10 µM is 6.16%.
As for `O=C(Nc1ccc(F)cc1)N(CCC(F)(F)F)C[C@H](O)CO`, the cytotoxicity at 10 µM was -7.8%.
For `CC(C)CSCCCNC(=O)C1CCOC1` (stereo not drawn), the cytotoxicity at 10 µM is -5.81%.
With `Cn1nccc1NCc1cc2cc(F)ccc2o1`, the cytotoxicity at 10 µM worked out at 8.57%.
Consider `Cc1ccc(C)c(OCc2nnc(SCC3CCCN(C)C3)o2)c1` (stereo not drawn), for which the cytotoxicity at 10 µM is 5.24%.
For `CCC(CNC(=O)c1cc(OC)ccc1Br)N1CCc2ccccc2C1` (stereo not drawn), the cytotoxicity at 10 µM is -6.78%.
`CN(C(=O)c1cccc(C(=O)NCC(F)(F)F)c1)c1ccccc1`: the cytotoxicity at 10 µM is -14.8%.
For `Cc1cccc(N2CCOCC3(C2)CN(c2cncnc2)C(=O)CO3)n1` (stereo not drawn), the cytotoxicity at 10 µM was found to be 5.88%.
Turning to `O=C(c1cc(C2CC2)on1)N1CC[C@]2(C[C@H](Oc3cccnc3)CO2)C1`, the cytotoxicity at 10 µM was -9.63%.
With `CC(=O)N1CCC(n2nccc2-c2cnc(N3CCCC3)nc2)CC1`, the cytotoxicity at 10 µM is -0.00173%.
Under `CO[C@H]1C[C@@H](O)C12CCN(CCCOc1ccc(C(N)=O)cc1)CC2` stands -5.66%; under `CNc1ccc(C)cc1C(=O)N1CCCC2(CCNC2)C1` (stereo not drawn), -6.63%; under `N#Cc1c(N)nc2c(c1-c1c[nH]nc1C1CCCCC1)CNCC2`, 0.787%.
In the case of `COCC(=O)N1CCc2cccc(S(=O)(=O)N3CCOCC3)c2C1` it was -5.42%.
In the case of `Cc1cc(-c2cc(-c3cc(CC(=O)O)cs3)nc(N)c2C#N)oc1C` it was -6.25%.
Take `O=C(c1cncc(NCC2COc3ccccc3C2)n1)N1CCCC1` (stereo not drawn): the cytotoxicity at 10 µM was -6.53%.
For `Cc1cccc2[nH]c(C3CCN(C(=O)c4cccnn4)CC3)nc12`, the cytotoxicity at 10 µM amounted to 11.2%.
Under `CSc1nccc(-c2cccc(-c3ccn(CC4COCCO4)n3)c2)n1` (stereo not drawn) stands -7.92%.
`c1cc(C2CCN(c3ncnc4c3CCNCC4)CC2)ccn1`: the cytotoxicity at 10 µM stood at 8.33%.
For the compound `COC(=O)N1CCN(Cc2ccccc2Cl)CC1`, the cytotoxicity at 10 µM was -0.227%.
On to `COCCN(Cc1cnn(C)c1)CC1CCN(C(C)C)CC1`, for which the cytotoxicity at 10 µM is -9%.
For `COCC(O)CNC(=O)c1coc(COc2ccc3sc(C)nc3c2)n1` (stereo not drawn), the cytotoxicity at 10 µM was 10.8%.
In the case of `Cc1ccc(CN2CCC(c3nnc(CN4CCCCC4)n3C)CC2)o1`, the cytotoxicity at 10 µM is -5.1%.
Take `CCn1cc(CN2CCCn3nc(CCC(=O)NCCO)cc3C2)cn1`: the cytotoxicity at 10 µM was -18.2%.
Under `COc1ccc(OCc2nc(C(=O)N3CC(O)C3)co2)cc1` stands -9.29%; under `Cn1c(=O)c2cc(C(=O)NCCOc3ccccc3)ccc2n(C)c1=O`, -4.69%; under `Cc1cc(Br)c(O)c(-c2nc(N3CCOCC3)sc2C)c1`, 74.4%.
In the case of `CNC(=O)C1(c2cnccn2)CCCN1C(=O)c1ccn(C)n1` (stereo not drawn), the cytotoxicity at 10 µM was -5.15%.
`c1ccc(-c2nnc3n2CCN(Cc2ccc4c(c2)OCCO4)C3)cc1`: the cytotoxicity at 10 µM came to 7.66%.
Consider `O=C(CCCN1CCOC1=O)Nc1cnn(-c2ccccc2Cl)c1`, for which the cytotoxicity at 10 µM was -4.56%.
Turning to `O=C(CCc1cccc(Cl)c1Cl)N1CCOCC1c1ncon1` (stereo not drawn), the cytotoxicity at 10 µM is -2.33%.
Turning to `CC(C)c1ncc2c(n1)CN(Cc1nc(-c3cccnc3)no1)CC2`, the cytotoxicity at 10 µM is -18.7%.
On to `COCCOc1cccc(C(=O)N2CCCC(n3ccnc3)C2)c1` (stereo not drawn), for which the cytotoxicity at 10 µM was -17.1%.
For `CC(C)n1cc(CN2CCCN(C(=O)CN3CCCC3=O)CC2)cn1`, the cytotoxicity at 10 µM is -27.5%.
On to `Cc1cnn(CC(=O)N2CCCN(Cc3cnn(C(C)C)c3)CC2)c1`, for which the cytotoxicity at 10 µM was -12.3%.
Regarding `Cc1ncsc1C(=O)N(Cc1ccccc1)C1CC1`, the cytotoxicity at 10 µM is -6.48%.
With `CC(NC(=O)CCCc1nc(C(C)(C)C)no1)c1ccccn1` (stereo not drawn), the cytotoxicity at 10 µM is -5.81%.
As for `CCOc1ccccc1OC1CCN(C(=O)c2c[nH]nn2)CC1`, the cytotoxicity at 10 µM was -2.48%.
`COc1ccc2c(c1)CCN2Cc1nc2c(cnn2C)c(=O)[nH]1`: the cytotoxicity at 10 µM is -10.3%.
Consider `CN(Cc1ccsc1)C(=O)Nc1ccc(N(C)C)nc1`, for which the cytotoxicity at 10 µM was -3.08%.
Turning to `CCCc1n[nH]c(C2CN(C(=O)c3cc4c(s3)CCC4)CCO2)n1` (stereo not drawn), the cytotoxicity at 10 µM is -10.1%.
Regarding `CN1CCOC(CNCc2coc(-c3ccc(Cl)cc3)n2)C1` (stereo not drawn), the cytotoxicity at 10 µM was -9.99%.
Take `CCN(CC)C(CNC(=O)c1c(C)noc1C(C)C)c1ccsc1` (stereo not drawn): the cytotoxicity at 10 µM is -12.2%.
`Fc1ccc(-c2nc(CN3CCCC3Cn3cncn3)co2)cc1F` (stereo not drawn): the cytotoxicity at 10 µM is -5.58%.
As to `Cc1cc(C)n(C2CN(CC(O)c3cc(F)ccc3F)C2)n1` (stereo not drawn), the cytotoxicity at 10 µM was -15.1%.
As to `CC(C)c1nc(CN(C)C2CCN(CCS(C)(=O)=O)C2)no1` (stereo not drawn), the cytotoxicity at 10 µM was -13.4%.
Take `NC(=O)CN1CCCN(C(=O)Cc2cccc(C(F)(F)F)c2)CC1`: the cytotoxicity at 10 µM was -3.05%.
For `CNc1snc(C)c1C(=O)N1CCCC(n2ccnc2)C1` (stereo not drawn), the cytotoxicity at 10 µM was -13.8%.
In the case of `CC(C)c1nc(C2CCCN2Cc2cc(=O)n(C)c(=O)n2C)no1` (stereo not drawn) it was -10.7%; in that of `c1nc(N2CCOC(Cn3cncn3)C2)c2cc[nH]c2n1` (stereo not drawn), -7.97%; in that of `Cc1ccc(CC(=O)N2CCCC2Cn2nc(C)cc2C)cn1` (stereo not drawn), -9.24%.
In the case of `CC(Cn1cccn1)NCc1csc(COc2ccc(F)cc2)n1` (stereo not drawn) it was 5.84%; in that of `CN(C)S(=O)(=O)c1ccc(CN2CCCC2c2ccccc2)o1` (stereo not drawn), -5.72%; in that of `Cc1cnn(CC2CN(Cc3nnc(C4CC4)o3)CCO2)c1` (stereo not drawn), -11.8%.
In the case of `Cc1nc(CN2CCN(Cc3nccn3C)CC2)no1`, the cytotoxicity at 10 µM came out at 3.44%.
Take `Cc1cc(NC(=O)CN2CCOC(Cn3cccn3)C2)n(C)n1` (stereo not drawn): the cytotoxicity at 10 µM worked out at 5.56%.
For `COc1c(CNCCNC(=O)c2cccc(C)c2)c(C)nn1C`, the cytotoxicity at 10 µM is -6.64%.
As for `CCc1ccc(CN2CCC3(CC2)CNC(=O)CO3)o1`, the cytotoxicity at 10 µM was -16.5%.
For the compound `CC[C@H](N)Cn1nc(-c2cccs2)oc1=O`, the cytotoxicity at 10 µM came to 1.75%.
